Reference: ChEMBL document CHEMBL1153492, “Design, synthesis, and structure-activity relationships of 1,3-dihydrobenzimidazol-2-one analogues as anti-HIV agents” (Bioorg Med Chem, 2009)

Key:
[1] = Selectivity index, CC50 for human MT4 cells to EC50 for HIV1 3B; assay type: toxicity, cell-based; conditions: read-out: Ratio CC50/EC50
[2] = biological target: Human immunodeficiency virus type 1 reverse transcriptase (Human immunodeficiency virus 1, UniProt Q72547); experiment: Inhibition of HIV1 recombinant RNA-dependent DNA polymerase activity of reverse transcriptase assessed as incorporation of radioactive dTTP into poly(rA)/oligo(dT)
[3] = system: Human immunodeficiency virus 1; experiment: Antiviral activity against HIV1 3B infected in human MT4 cells assessed as reduction of virus-induced cytopathic effect after 5 days; assay type: functional, organism-based; conditions: Human immunodeficiency virus 1, 3B, MT4, 120 h
Method in brief: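 MT-4 cells infected with HIV-1 IIIB at about 100-times the CCID50 per ml of cell suspension, plated and mixed with compound, then incubated at 37 °C for 5 days. Viable cell number was then determined. EC50 is the concentration that reduces virus-induced cytopathicity by 50%.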

[4] = Cytotoxicity against human MT4 cells after 5 days; assay type: cell-based
Method in brief: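 Run in MT-4 cells in parallel with the HIV-1 IIIB cytopathicity assay, with 37 °C incubation for 5 days and a read-out of viable MT-4 cell number.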

Row | IC50 [2] [µM] | EC50 [3] [µM] | SMILES | selectivity ratio [1] | CC50 at 120 h [4] [µM]
1 | 32.7 | 1.5 | O=C(CCl)Nc1ccc(Cl)cc1NS(=O)(=O)c1c(Cl)cccc1Cl | 107 | 160
2 | 15.9 | 8.99 | O=C(CCl)Nc1ccc(Cl)cc1NS(=O)(=O)c1cc(Cl)cc(Cl)c1 | > 32 | > 292
3 | > 100 | 1.52 | O=c1[nH]c2ccc(Cl)cc2n1S(=O)(=O)c1c(Cl)cccc1Cl | > 218 | > 331
4 | > 40 | 7.04 | O=C1CN(S(=O)(=O)c2cccc(F)c2)c2cc(Cl)ccc2N1 | 27 | 189
5 | 0.85 | 0.23 | O=c1[nH]c2ccc(Cl)cc2n1S(=O)(=O)c1ccccc1F | > 1660 | > 383
6 | > 40 | 20.7 | O=C1CN(S(=O)(=O)c2c(F)cccc2F)c2cc(Cl)ccc2N1 | 9 | 180
7 | > 40 | 6.1 | O=C1CN(S(=O)(=O)c2ccccc2F)c2cc(Cl)ccc2N1 | 32 | 197
8 | > 40 | 0.1 | Cc1cc(C)cc(S(=O)(=O)N2CC(=O)Nc3ccc(Cl)cc32)c1 | 782 | 80.6
9 | > 40 | 14 | O=C1CN(S(=O)(=O)c2cc(F)cc(F)c2)c2cc(Cl)ccc2N1 | 13 | 187
10 | 284 | > 156 | N#Cc1cccc(S(=O)(=O)Nc2cc(Cl)ccc2NC(=O)CCl)c1 | < 1 | > 156
11 | > 40 | 26.7 | O=C1CN(S(=O)(=O)c2cc(Cl)cc(Cl)c2)c2cc(Cl)ccc2N1 | > 8 | ≥ 206
12 | > 40 | 36 | O=c1[nH]c2ccc(Cl)cc2n1S(=O)(=O)c1ccc(F)cc1 | ≥ 10 | ≥ 355
13 | 1.67 | 1.09 | O=C1CN(S(=O)(=O)c2c(Cl)cccc2Cl)c2cc(Cl)ccc2N1 | > 293 | > 319
14 | 0.003 | 0.048 | O=c1[nH]c2ccc(Cl)cc2n1S(=O)(=O)c1cc(Cl)cc(Cl)c1 | 3740 | 179
15 | > 40 | > 172 | O=C1CN(S(=O)(=O)c2ccc(F)cc2)c2cc(Cl)ccc2N1 | < 1 | 172
16 | 0.36 | 0.149 | N#Cc1cccc(S(=O)(=O)n2c(=O)[nH]c3ccc(Cl)cc32)c1 | 1360 | 205
17 | 3.36 | 0.047 | Cc1cc(C)cc(S(=O)(=O)Nc2cc(Cl)ccc2NC(=O)CCl)c1 | 747 | 35.1
18 | > 40 | ≥ 47.7 | N#Cc1cccc(S(=O)(=O)N2CC(=O)Nc3ccc(Cl)cc32)c1 | ≤ 4 | 186
19 | 30.4 | 6.96 | O=C(CCl)Nc1ccc(Cl)cc1NS(=O)(=O)c1c(F)cccc1F | 25 | 175
20 | 27.8 | 11.2 | O=C(CCl)Nc1ccc(Cl)cc1NS(=O)(=O)c1cc(F)cc(F)c1 | 16 | 179
21 | 0.132 | 0.043 | O=c1[nH]c2ccc(Cl)cc2n1S(=O)(=O)c1cccc(F)c1 | 2960 | 128
22 | – | – | O=C1Nc2ccc(Cl)cc2[C@@](C#CC2CC2)(C(F)(F)F)O1 [EFAVIRENZ] | – | > 6
23 | – | – | Cc1ccnc2c1NC(=O)c1cccnc1N2C1CC1 [NEVIRAPINE] | – | > 15
